In ChEMBL document CHEMBL1154716, “Synthesis of some new S-triazine based chalcones and their derivatives as potent antimicrobial agents” (2010):
≈ marks a conversion by molar mass, not a printed value. Calls of active or inactive are those of the source. No cut-off for these calls is given here.

Key:
Salmonella typhimurium [1] = assay: Antimicrobial activity against Salmonella Typhimurium at 1 umol/disk after 24 hrs by disk diffusion assay; type: functional, organism-based; details: Salmonella enterica subsp. enterica serovar Typhimurium
Summary of the method: (§1)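 Disc diffusion on 4 mm filter discs. Bacteria are grown overnight in LB at 28 C, then adjusted in saline to 1.0 × 10^5 cfu/ml. The suspension is mixed into top agar over peptone agar plates. Plates are incubated 24 h at 28 C, and growth-inhibition zone diameter is measured. Streptomycin and ampicillin controls are applied from a 1 mg/ml stock. Tests are done in duplicate.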

Listeria monocytogenes [2] = assay: Antimicrobial activity against Listeria monocytogenes at 1 umol/spot after 18 hrs by TLC-bioautographic method; type: functional
Summary of the method: (§2)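 TLC bioautography. Samples are spotted on silica gel TLC plates, then sprayed with bacteria (1.0 × 10^5 cfu/ml) in tryptic soy broth. Plates are incubated 18 h at 37 C and sprayed with 3% aqueous p-iodonitrotetrazolium violet. After a further 3 h, growth is stopped with 70% EtOH. White zones on a pink background are scored as inhibition-zone diameter with standard errors.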

Escherichia coli [3] = assay: Antimicrobial activity against Escherichia coli at 1 umol/disk after 24 hrs by disk diffusion assay; type: functional; summary of the method: as §1
Staphylococcus aureus [4] = assay: Antimicrobial activity against Staphylococcus aureus at 1 umol/spot after 18 hrs by TLC-bioautographic method; type: functional; summary of the method: as §2
Salmonella typhimurium [5] = assay: Antimicrobial activity against Salmonella Typhimurium at 10 ug/disk after 24 hrs by disk diffusion assay; type: functional, organism-based; details: Salmonella enterica subsp. enterica serovar Typhimurium; summary of the method: as §1
Micrococcus flavus [6] = assay: Antimicrobial activity against Micrococcus flavus at 1 umol/disk after 24 hrs by disk diffusion assay; type: functional; summary of the method: as §1
Pseudomonas aeruginosa [7] = assay: Antimicrobial activity against Pseudomonas aeruginosa at 1 umol/spot after 18 hrs by TLC-bioautographic method; type: functional; summary of the method: as §2
Salmonella typhimurium [8] = assay: Antimicrobial activity against Salmonella Typhimurium after 24 hrs by microdilution technique; type: functional, Salmonella enterica subsp. enterica serovar Typhimurium; details: Salmonella enterica
Summary of the method: (§3)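 Broth microdilution in LB medium. Inoculum is 1.0 × 10^4 cfu per well, from a saline-adjusted suspension of 1.0 × 10^5 cfu/ml. Compounds are dissolved in DMSO. Incubated 24 h at 28 C. MIC is the lowest concentration with no visible growth under a binocular microscope. MBC is read by subculture into fresh broth for 72 h, with no growth taken as 99.5% kill. OD is read at 655 nm.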

Staphylococcus aureus [9] = assay: Antimicrobial activity against Staphylococcus aureus at 1 umol/disk after 24 hrs by disk diffusion assay; type: functional; set-up: unit not given here; summary of the method: as §1
Salmonella typhimurium [10] = assay: Antimicrobial activity against Salmonella Typhimurium at 1 umol/spot after 18 hrs by TLC-bioautographic method; type: functional, Salmonella enterica subsp. enterica serovar Typhimurium; summary of the method: as §2
Pseudomonas aeruginosa [11] = assay: Antimicrobial activity against Pseudomonas aeruginosa after 24 hrs by microdilution technique; type: functional; summary of the method: as §3
Listeria monocytogenes [12] = assay: Antimicrobial activity against Listeria monocytogenes at 1 umol/disk after 24 hrs by disk diffusion assay; type: functional; summary of the method: as §1
Micrococcus flavus [13] = assay: Antimicrobial activity against Micrococcus flavus after 24 hrs by microdilution technique; type: functional; summary of the method: as §3
Enterobacter cloacae [14] = assay: Antimicrobial activity against Enterobacter cloacae after 24 hrs by microdilution technique; type: functional; summary of the method: as §3
Listeria monocytogenes [15] = assay: Antimicrobial activity against Listeria monocytogenes at 10 ug/disk after 24 hrs by disk diffusion assay; type: functional; summary of the method: as §1
Enterobacter cloacae [16] = assay: Antimicrobial activity against Enterobacter cloacae at 10 ug/disk after 24 hrs by disk diffusion assay; type: functional; summary of the method: as §1
Staphylococcus aureus [17] = assay: Antimicrobial activity against Staphylococcus aureus after 24 hrs by microdilution technique; type: functional; summary of the method: as §3
Bacillus cereus [18] = assay: Antimicrobial activity against Bacillus cereus at 1 umol/spot after 18 hrs by TLC-bioautographic method; type: functional; summary of the method: as §2
Listeria monocytogenes [19] = assay: Antimicrobial activity against Listeria monocytogenes after 24 hrs by microdilution technique; type: functional; summary of the method: as §3
Bacillus cereus [20] = assay: Antimicrobial activity against Bacillus cereus after 24 hrs by microdilution technique; type: functional; summary of the method: as §3
Bacillus cereus [21] = assay: Antimicrobial activity against Bacillus cereus at 1 umol/disk after 24 hrs by disk diffusion assay; type: functional; summary of the method: as §1
Micrococcus flavus [22] = assay: Antimicrobial activity against Micrococcus flavus at 1 umol/spot after 18 hrs by TLC-bioautographic method; type: functional; summary of the method: as §2
Escherichia coli [23] = assay: Antimicrobial activity against Escherichia coli after 24 hrs by microdilution technique; type: functional; summary of the method: as §3
Staphylococcus aureus [24] = assay: Antimicrobial activity against Staphylococcus aureus at 10 ug/disk after 24 hrs by disk diffusion assay; type: functional; summary of the method: as §1
Pseudomonas aeruginosa [25] = assay: Antimicrobial activity against Pseudomonas aeruginosa at 1 umol/disk after 24 hrs by disk diffusion assay; type: functional; summary of the method: as §1
Micrococcus flavus [26] = assay: Antimicrobial activity against Micrococcus flavus at 10 ug/disk after 24 hrs by disk diffusion assay; type: functional; summary of the method: as §1
Escherichia coli [27] = assay: Antimicrobial activity against Escherichia coli at 1 umol/spot after 18 hrs by TLC-bioautographic method; type: functional; summary of the method: as §2
Enterobacter cloacae [28] = assay: Antimicrobial activity against Enterobacter cloacae at 1 umol/spot after 18 hrs by TLC-bioautographic method; type: functional; summary of the method: as §2
Bacillus cereus [29] = assay: Antimicrobial activity against Bacillus cereus at 10 ug/disk after 24 hrs by disk diffusion assay; type: functional; summary of the method: as §1
Pseudomonas aeruginosa [30] = assay: Antimicrobial activity against Pseudomonas aeruginosa at 10 ug/disk after 24 hrs by disk diffusion assay; type: functional; summary of the method: as §1
Escherichia coli [31] = assay: Antimicrobial activity against Escherichia coli at 10 ug/disk after 24 hrs by disk diffusion assay; type: functional; summary of the method: as §1
Enterobacter cloacae [32] = assay: Antimicrobial activity against Enterobacter cloacae at 1 umol/disk after 24 hrs by disk diffusion assay; type: functional; summary of the method: as §1

MIC (Salmonella typhimurium [8]) [µM]	MIC (Pseudomonas aeruginosa [11]) [µM]	MIC (Micrococcus flavus [13]) [µM]	MIC (Enterobacter cloacae [14]) [µM]	SMILES	inhibition zone (IZ) (Salmonella typhimurium [1])	inhibition zone (IZ) (Listeria monocytogenes [2]) [millimeter]	inhibition zone (IZ) (Escherichia coli [3])	inhibition zone (IZ) (Staphylococcus aureus [4])	inhibition zone (IZ) (Salmonella typhimurium [5])	inhibition zone (IZ) (Micrococcus flavus [6])	inhibition zone (IZ) (Pseudomonas aeruginosa [7])	MBC (Salmonella typhimurium [8]) [µM]	inhibition zone (IZ) (Staphylococcus aureus [9])	MBC (Pseudomonas aeruginosa [11]) [µM]	inhibition zone (IZ) (Listeria monocytogenes [12])	MBC (Micrococcus flavus [13]) [µM]	MBC (Enterobacter cloacae [14]) [µM]	inhibition zone (IZ) (Listeria monocytogenes [15])	inhibition zone (IZ) (Enterobacter cloacae [16])	MBC (Staphylococcus aureus [17]) [µM]	also measured
186 (≈ 100 µg/mL)	372 (≈ 200 µg/mL)	93 (≈ 50 µg/mL)	186 (≈ 100 µg/mL)	N#Cc1c(-c2ccco2)cc(-c2ccc(Nc3nc(Nc4ccccc4)nc(Nc4ccccc4)n3)cc2)nc1N	inactive	0.08	inactive	inactive	inactive	inactive	inactive	372 (≈ 200 µg/mL)	0.03	744 (≈ 400 µg/mL)	inactive	186 (≈ 100 µg/mL)	372 (≈ 200 µg/mL)	inactive	inactive	372 (≈ 200 µg/mL)	inhibition zone (IZ) (Salmonella typhimurium [10]): 0.07 millimeter; MIC (Staphylococcus aureus [17]): 186 µM (≈ 100 µg/mL); inhibition zone (IZ) (Bacillus cereus [18]): inactive; MBC (Listeria monocytogenes [19]): 744 µM (≈ 400 µg/mL); MIC (Listeria monocytogenes [19]): 372 µM (≈ 200 µg/mL); MBC (Bacillus cereus [20]): 186 µM (≈ 100 µg/mL); MIC (Bacillus cereus [20]): 93 µM (≈ 50 µg/mL); inhibition zone (IZ) (Bacillus cereus [21]): inactive; inhibition zone (IZ) (Micrococcus flavus [22]): inactive; MBC (Escherichia coli [23]): 186 µM (≈ 100 µg/mL); MIC (Escherichia coli [23]): 93 µM (≈ 50 µg/mL); zone of inhibition at 10 µg/disc (Staphylococcus aureus [24]; read-out: IZ): 6 mm; inhibition zone (IZ) (Pseudomonas aeruginosa [25]): inactive; inhibition zone (IZ) (Micrococcus flavus [26]): inactive; inhibition zone (IZ) (Escherichia coli [27]): inactive; inhibition zone (IZ) (Enterobacter cloacae [28]): 0.09 millimeter; inhibition zone (IZ) (Bacillus cereus [29]): inactive; inhibition zone (IZ) (Pseudomonas aeruginosa [30]): inactive; inhibition zone (IZ) (Escherichia coli [31]): inactive; inhibition zone (IZ) (Enterobacter cloacae [32]): inactive
352 (≈ 200 µg/mL)	352 (≈ 200 µg/mL)	352 (≈ 200 µg/mL)	176 (≈ 100 µg/mL)	Nc1nc(-c2ccc(Nc3nc(Nc4ccccc4)nc(Nc4ccccc4)n3)cc2)cc(-c2ccc([N+](=O)[O-])cc2)n1	inactive	0.1	inactive	inactive	inactive	inactive	inactive	704 (≈ 400 µg/mL)	inactive	704 (≈ 400 µg/mL)	inactive	704 (≈ 400 µg/mL)	352 (≈ 200 µg/mL)	inactive	inactive	352 (≈ 200 µg/mL)	inhibition zone (IZ) (Salmonella typhimurium [10]; Salmonella enterica subsp. enterica serovar Typhimurium): inactive; MIC (Staphylococcus aureus [17]): 176 µM (≈ 100 µg/mL); inhibition zone (IZ) (Bacillus cereus [18]): inactive; MBC (Listeria monocytogenes [19]): 704 µM (≈ 400 µg/mL); MIC (Listeria monocytogenes [19]): 704 µM (≈ 400 µg/mL); MBC (Bacillus cereus [20]): 352 µM (≈ 200 µg/mL); MIC (Bacillus cereus [20]): 176 µM (≈ 100 µg/mL); inhibition zone (IZ) (Bacillus cereus [21]): inactive; inhibition zone (IZ) (Micrococcus flavus [22]): 0.07 millimeter; MBC (Escherichia coli [23]): 352 µM (≈ 200 µg/mL); MIC (Escherichia coli [23]): 176 µM (≈ 100 µg/mL); inhibition zone (IZ) (Staphylococcus aureus [24]): inactive; inhibition zone (IZ) (Pseudomonas aeruginosa [25]): inactive; inhibition zone (IZ) (Micrococcus flavus [26]): inactive; inhibition zone (IZ) (Escherichia coli [27]): inactive; inhibition zone (IZ) (Enterobacter cloacae [28]): inactive; inhibition zone (IZ) (Bacillus cereus [29]): inactive; inhibition zone (IZ) (Pseudomonas aeruginosa [30]): inactive; inhibition zone (IZ) (Escherichia coli [31]): inactive; inhibition zone (IZ) (Enterobacter cloacae [32]): inactive
